Measurements as given in ChEMBL document CHEMBL1124947, “Cationic antiprotozoal drugs. Trypanocidal activity of 2-(4'-formylphenyl)imidazo[1,2-a]pyridinium guanylhydrazones and related derivatives of quaternary heteroaromatic compounds” (J Med Chem, 1990).

What was measured:
Format in all cases: functional
[1] = tested on: Mus musculus; test: Trypanocidal Activity at I.C.E. value 0.46 when administered subcutaneously.
Outline: (§1)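 Blood-stage T. rhodesiense infection came from a standard inoculum lethal to all untreated mice. Drug was given by subcutaneous injection to groups of five mice. Survival beyond 30 days counted as cure. […] Sub-curative doses scored 0, and data were normalized at each dose.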

[2] = tested on: Mus musculus; test: Trypanocidal Activity at I.C.E. value 0.58 when administered subcutaneously.
Outline: (§2)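 Mice, in groups of five per dose, were given a standard inoculum of blood-stage T. rhodesiense that is lethal to all untreated controls, then dosed subcutaneously. Usually 11 dose levels were used (2^n × 0.42 mg/kg).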

[3] = tested on: Mus musculus; test: Trypanocidal Activity at I.C.E. value 0.18 when administered subcutaneously.
[4] = tested on: Mus musculus; test: Trypanocidal Activity at I.C.E. value 0.26 when administered subcutaneously.; outline: as §1
[5] = tested on: Trypanosoma brucei rhodesiense; test: In Vitro measurement of inhibition of leucine uptake in cell culture of Trypanosoma rhodesiense; conditions: read-out: ID50 (the source's name)
Outline: (§3)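 Trypanosomes harvested from infected rats, cultured 3 h with several concentrations of drug, usually 0.1–100 µg/mL. Radiolabeled L-leucine uptake measured. ID50 is the concentration in µg/mL giving 50% inhibition of incorporation.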

[6] = tested on: Trypanosoma brucei rhodesiense; test: In Vitro measurement of inhibition of thymidine uptake in cell culture of Trypanosoma rhodesiense; conditions: read-out: ID50 (the source's name)
Outline: (§4)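 Parasites harvested from infected rats and incubated 3 h across a drug concentration series, usually 0.1–100 µg/mL. Incorporation of radiolabeled thymidine measured. ID50 is the concentration (µg/mL) producing 50% inhibition.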

[7] = tested on: Mus musculus; test: Trypanocidal Activity at I.C.E. value 0.64 when administered subcutaneously.; outline: as §2
[8] = tested on: Mus musculus; test: Trypanocidal Activity at I.C.E. value 0.61 when administered perorally.
[9] = tested on: Mus musculus; test: Trypanocidal Activity at I.C.E. value 0.67 when administered subcutaneously.; outline: as §2
[10] = tested on: Mus musculus; test: Trypanocidal Activity at I.C.E. value 0.59 when administered subcutaneously.; outline: as §2
[11] = tested on: Mus musculus; test: Trypanocidal Activity at I.C.E. value 0.48 when administered perorally.
[12] = tested on: Mus musculus; test: Trypanocidal Activity at I.C.E. value 0.24 when administered subcutaneously.; outline: as §1
[13] = tested on: Mus musculus; test: Trypanocidal Activity at I.C.E. value 0.71 when administered subcutaneously.; outline: as §2
[14] = tested on: Mus musculus; test: Trypanocidal Activity at I.C.E. value 0.23 when administered subcutaneously.; outline: as §1
[15] = tested on: Mus musculus; test: Trypanocidal Activity at I.C.E. value 0.21 when administered subcutaneously.
[16] = tested on: Mus musculus; test: Trypanocidal Activity at I.C.E. value 0.10 when administered perorally.
[17] = tested on: Trypanosoma brucei rhodesiense; test: In Vitro measurement of inhibition of thymidine uptake in cell culture of Trypanosoma rhodesiense.; conditions: read-out: ID50 (the source's name); outline: as §4
[18] = tested on: Mus musculus; test: Trypanocidal Activity at I.C.E. value 0.39 when administered subcutaneously.; outline: as §1
[19] = tested on: Trypanosoma brucei rhodesiense; test: In Vitro measurement of inhibition of Leucine uptake in cell culture of Trypanosoma rhodesiense.; conditions: read-out: ID50 (the source's name); outline: as §3
[20] = tested on: Mus musculus; test: Trypanocidal Activity at I.C.E. value 0.37 when administered subcutaneously.; outline: as §1
[21] = tested on: Mus musculus; test: Trypanocidal Activity at I.C.E. value 0.69 when administered subcutaneously.; outline: as §2
[22] = tested on: Mus musculus; test: Trypanocidal Activity at I.C.E. value 0.33 when administered subcutaneously.; outline: as §1
[23] = tested on: Mus musculus; test: Trypanocidal Activity at I.C.E. value 0.30 when administered subcutaneously.; outline: as §1
[24] = tested on: Mus musculus; test: Trypanocidal Activity at I.C.E. value 0.27 when administered subcutaneously.; outline: as §1
[25] = tested on: Trypanosoma brucei rhodesiense; test: In Vitro measurement of inhibition of leucine uptake in cell culture of Trypanosoma rhodesiense.; conditions: read-out: ID50 (the source's name); outline: as §3
[26] = tested on: Mus musculus; test: Trypanocidal Activity at I.C.E. value 0.29 when administered subcutaneously.; outline: as §1
[27] = tested on: Mus musculus; test: Trypanocidal Activity at I.C.E. value 0.31 when administered subcutaneously.; outline: as §1
[28] = tested on: Mus musculus; test: Trypanocidal Activity at I.C.E. value 0.43 when administered subcutaneously.; outline: as §1
[29] = tested on: Mus musculus; test: Trypanocidal Activity at I.C.E. value 0.63 when administered subcutaneously.; outline: as §2
[30] = tested on: Mus musculus; test: Trypanocidal Activity at I.C.E. value 0.19 when administered subcutaneously.
[31] = tested on: Mus musculus; test: Trypanocidal Activity at I.C.E. value 0.57 when administered perorally.
[32] = tested on: Mus musculus; test: Trypanocidal Activity at I.C.E. value 0.48 when administered subcutaneously.; outline: as §1

Br.CC(NC(=N)N/N=C/c1ccc(-c2cn3ccccc3[n+]2C)cc1)c1ccco1.[Br-] (configuration not stated)
CD50 [1]: 1.6 mg/kg

C/N=C(\NC)N/N=C/c1ccc(-c2cn3ccccc3[n+]2C)cc1.I.[I-]
CD50 [2]: 0.2 mg/kg

C[n+]1c(-c2ccc(/C=N/Nc3ccccn3)cc2)cn2ccccc21.Cc1ccc(S(=O)(=O)[O-])cc1
CD50 [3]: 212 mg/kg

C[n+]1c(COc2ccc(C(=N)N)cc2)cn2ccccc21.Cl.[Cl-]
CD50 [4]: 3.3 mg/kg
IC50 [5]: 12 µg/mL
IC50 [6]: 0.7 µg/mL

Br.CC/N=C(\NCC)N/N=C/c1ccc(/C=C/c2n(C)cc[n+]2C)cc1.[Br-]
CD50 [1]: 1.6 mg/kg

Br.Cn1cc[n+](C)c1/C=C/c1ccc(/C=N/NC2=NCCN2)cc1.[Br-]
CD50 [7]: 1.6 mg/kg

Br.C[n+]1c(-c2ccc(/C=N/NC3=NCCCN3)cc2)cn2ccccc21.[Br-]
CD50 [8]: 6.6 mg/kg
CD50 [9]: 0.1 mg/kg

Br.CCCNC(=N)N/N=C/c1ccc(-c2cn3ccccc3[n+]2C)cc1.[Br-]
CD50 [10]: 0.1 mg/kg

Br.CN(C)C(=N)N/N=C/c1ccc(OCc2cn3ccccc3[n+]2C)cc1.[Br-]
CD50 [4]: 3.3 mg/kg

Br.CC[S+]([O-])c1ccc2n(c1)cc(-c1ccc(/C=N/NC(=N)N)cc1)[n+]2C.[Br-] (configuration not stated)
CD50 [7]: 1.6 mg/kg

Br.Cn1c(COc2ccc(/C=N/NC(=N)N)cc2)[n+](C)c2ccccc21.[Br-]
CD50 [11]: 13 mg/kg
IC50 [5]: 6.1 µg/mL
IC50 [6]: 1.9 µg/mL
CD50 [9]: 0.4 mg/kg

C[n+]1c(-c2ccc(/C=N/NC(N)=S)cc2)cn2ccccc21.Cc1ccc(S(=O)(=O)[O-])cc1
CD50 [12]: 106 mg/kg

Br.Cc1ccn2cc(-c3ccc(/C=N/NC(=N)NO)cc3)[n+](C)c2c1.[Br-]
IC50 [5]: 0.7 µg/mL
CD50 [13]: 0.2 mg/kg
IC50 [6]: 0.9 µg/mL

Br.C[n+]1c(COc2ccc(/C=N/NC(=N)NO)cc2)cn2cc(C(F)(F)F)ccc21.[Br-]
CD50 [10]: 6.6 mg/kg

Cc1ccc(S(=O)(=O)O)cc1.Cc1ccc(S(=O)(=O)[O-])cc1.Cn1cc[n+](C)c1COc1ccc(/C=N/NC(=N)N2CCCC2)cc1
CD50 [14]: 6.6 mg/kg

Br.CN1CCN(C(=N)N/N=C/c2ccc(-c3cn4ccccc4[n+]3C)cc2)CC1.[Br-]
CD50 [15]: 3.3 mg/kg

C[n+]1c(-c2ccc(C(=N)N)cc2)cn2ccccc21.Cl.[Cl-]
CD50 [15]: 26 mg/kg

Br.CCNC(=N)N/N=C/c1ccc(OCc2cccc[n+]2C)cc1.[Br-]
CD50 [3]: 6.6 mg/kg
CD50 [16]: 212 mg/kg

Cc1ccc(S(=O)(=O)O)cc1.Cc1ccc(S(=O)(=O)[O-])cc1.Cc1ccc2n(c1)cc(-c1ccc(/C=N/NC(=N)N3CCSC3)cc1)[n+]2C
IC50 [17]: > 10 µg/mL
CD50 [18]: 6.6 mg/kg
IC50 [19]: 0.5 µg/mL

Br.Cc1ccn2cc(-c3ccc(/C=N/NC(=N)N4CCN(C)CC4)cc3)[n+](C)c2c1.[Br-]
CD50 [12]: 3.3 mg/kg

Br.Cc1ccc2n(c1)cc(-c1ccc(/C=N/NC(=N)NN3CCOCC3)cc1)[n+]2C.[Br-]
CD50 [20]: 3.3 mg/kg

Br.Cc1ccc2n(c1)cc(/C=C/c1ccc(/C=N/NC(=N)NO)cc1)[n+]2C.[Br-]
CD50 [21]: 3.3 mg/kg

Br.CNC(=N)N/N=C/c1ccc(-c2c([N+](=O)[O-])n3ccccc3[n+]2C)cc1.[Br-]
IC50 [5]: 3.4 µg/mL
IC50 [6]: 5.4 µg/mL
CD50 [22]: 0.4 mg/kg

Br.CCCC/N=C(/NCCCC)N/N=C/c1ccc(-c2cn3ccc(C)cc3[n+]2C)cc1.[Br-]
CD50 [12]: 53 mg/kg

Br.Cc1cccc2n1cc(COc1ccc(/C=N/NC3=NCCN3)cc1)[n+]2C.[Br-]
CD50 [7]: 0.8 mg/kg

Br.CC/N=C(\NCC)N/N=C/c1ccc(OCc2n(C)cc[n+]2C)cc1.[Br-]
CD50 [23]: 13 mg/kg

Br.CCSc1ccc2n(c1)cc(-c1ccc(/C=N/NC3=NCCN3)cc1)[n+]2C.[Br-]
CD50 [21]: 3.3 mg/kg

C[n+]1ccc(COc2ccc(/C=N/NC(=O)c3ccc(N)cc3)cc2)cc1.Cc1ccc(S(=O)(=O)[O-])cc1
CD50 [24]: 26 mg/kg

C[n+]1c(COc2ccc(/C=N/Nc3ccccn3)cc2)cn2ccccc21.Cc1ccc(S(=O)(=O)[O-])cc1
CD50 [14]: 53 mg/kg
IC50 [5]: 10.1 µg/mL
IC50 [6]: 7.9 µg/mL

Br.Cn1cc[n+](C)c1COc1ccc(/C=N/NC2=NCCN2)cc1.[Br-]
CD50 [20]: 3.3 mg/kg

Br.C/N=C(/NC)N/N=C/c1ccc(-c2cn3ccc(C)cc3[n+]2C)cc1.[Br-]
CD50 [2]: 0.4 mg/kg

Br.CCNC(=N)N/N=C/c1ccc(-c2cn3ccccc3[n+]2C)cc1.[Br-]
CD50 [10]: 0.1 mg/kg
IC50 [25]: 0.5 µg/mL
IC50 [17]: 0.4 µg/mL

Br.CC/N=C(\NCC)N/N=C/c1ccc(OCc2n(C)c3ccccc3[n+]2C)cc1.[Br-]
CD50 [16]: 212 mg/kg
CD50 [26]: 6.6 mg/kg

Br.Cc1ccn2cc(-c3ccc(/C=N/NC(=N)NN4CCOCC4)cc3)[n+](C)c2c1.[Br-]
CD50 [27]: 0.8 mg/kg

Br.C[n+]1c(-c2ccc(/C=N/NC(=N)N3CCOCC3)cc2)cn2ccccc21.[Br-]
CD50 [22]: 0.4 mg/kg

C[n+]1c(-c2ccc(/C=N/Nc3nc(N)nc(N)n3)cc2)cn2ccccc21.Cc1ccc(S(=O)(=O)[O-])cc1
CD50 [28]: 6.6 mg/kg

Cc1ccc(S(=O)(=O)O)cc1.Cc1ccc(S(=O)(=O)[O-])cc1.Cn1cc[n+](C)c1/C=C/c1ccc(/C=N/NC(=N)N2CCCC2)cc1
CD50 [29]: 0.03 mg/kg

Br.Cc1ccc2n(c1)cc(-c1ccc(/C=N/NC(=N)N(C)C)cc1)[n+]2C.[Br-]
CD50 [28]: 0.8 mg/kg

Br.Cn1c[n+](Cc2ccc(/C=N/NC3=NCCN3)cc2)c2ccccc21.[Br-]
IC50 [5]: > 10 µg/mL
CD50 [16]: 424 mg/kg
CD50 [30]: 3.3 mg/kg
IC50 [6]: 11.1 µg/mL

Br.C[n+]1c(COc2ccc(/C=N/NC(=N)N3CCCC3)cc2)cn2cc(C(F)(F)F)ccc21.[Br-]
CD50 [24]: 26 mg/kg

Cc1ccc(S(=O)(=O)[O-])cc1.Cn1c(COc2ccc(/C=N/NC(=O)c3ccc(N)cc3)cc2)[n+](C)c2ccccc21
CD50 [20]: 6.6 mg/kg

Cc1ccc(S(=O)(=O)O)cc1.Cc1ccc(S(=O)(=O)[O-])cc1.Cn1c(COc2ccc(/C=N/NC(=N)N3CCCC3)cc2)[n+](C)c2ccccc21
CD50 [31]: 6.6 mg/kg
CD50 [22]: 0.8 mg/kg

C[n+]1c(/C=C/c2ccc(/C=N/NC(=O)c3ccc(N)cc3)cc2)cn2ccccc21.Cc1ccc(S(=O)(=O)[O-])cc1
CD50 [2]: 6.6 mg/kg

Br.Cc1ccc2n(c1)cc(COc1ccc(/C=N/NC3=NCCCN3)cc1)[n+]2C.[Br-]
CD50 [21]: 0.8 mg/kg

Br.C[n+]1c(-c2ccc(/C=N/NC(=N)N)cc2)cn2c1CCCC2.[Br-]
CD50 [28]: 0.4 mg/kg

C[n+]1c(-c2ccc(/C=N/NC3N=NC(=S)N3N)cc2)cn2ccsc21.[Br-] (configuration not stated)
IC50 [5]: 4.6 µg/mL
CD50 [15]: 212 mg/kg
IC50 [6]: 2.4 µg/mL

C[n+]1c(-c2ccc(/C=N/NC3N=NC(=S)N3N)cc2)cn2ccccc21.[Br-] (configuration not stated)
CD50 [3]: 53 mg/kg

C[n+]1c(-c2ccc(/C=N/Nc3nccs3)cc2)cn2ccsc21.[Br-]
CD50 [27]: 26 mg/kg

Cc1ccc2n(c1)cc(-c1ccc(/C=N/Nc3nc[nH]n3)cc1)[n+]2C.[Br-]
CD50 [18]: 13 mg/kg
IC50 [6]: 3.8 µg/mL

Cc1ccc2n(c1)cc(-c1ccc(/C=N/Nc3ccccn3)cc1)[n+]2C.[Br-]
CD50 [32]: 0.8 mg/kg

C[n+]1c(COc2ccc(/C=N/Nc3nccs3)cc2)cn2ccccc21.[Br-]
CD50 [24]: 53 mg/kg

C[n+]1c(-c2ccc(/C=N/Nc3ncccn3)cc2)cn2ccccc21.[Br-]
CD50 [4]: 6.6 mg/kg
